Experimental data reported in article PMC3996483 (Scientific Reports, 2014).
Where a chain is given by its changes, count along the chain named. Entries after “also recorded” stand apart in the source; their conditions may differ.

T1: NS5A^33–202 domain 1, HCV genotype 1b (con1) (Hepatitis C virus genotype 1b, UniProt Q9WMX2)
T1 sequence (Q9WMX2 2005-2174): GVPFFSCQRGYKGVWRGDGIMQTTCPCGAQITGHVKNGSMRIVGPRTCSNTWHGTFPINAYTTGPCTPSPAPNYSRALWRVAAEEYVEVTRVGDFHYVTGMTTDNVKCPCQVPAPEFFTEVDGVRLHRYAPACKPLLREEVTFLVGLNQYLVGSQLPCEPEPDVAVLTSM

T2: NS5A^26–202 domain 1, HCV genotype 1b (con1) (Hepatitis C virus genotype 1b, UniProt Q9WMX2)
T2 sequence (Q9WMX2 1998-2174): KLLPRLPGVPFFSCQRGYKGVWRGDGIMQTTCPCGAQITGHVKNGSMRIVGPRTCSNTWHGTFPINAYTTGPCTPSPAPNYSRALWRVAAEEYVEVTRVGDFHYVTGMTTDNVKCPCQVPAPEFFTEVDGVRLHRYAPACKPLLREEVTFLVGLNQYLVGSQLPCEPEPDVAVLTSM

T3: Y93H NS5A^33–202, HCV genotype 1b (con1) (Hepatitis C virus genotype 1b, UniProt Q9WMX2, Y2065H)
T3 sequence (Q9WMX2 2005-2174 Y2065H): T1 sequence (Q9WMX2 2005-2174) with Y61H

T4: L31V NS5A^26–202, HCV genotype 1b (con1) (Hepatitis C virus genotype 1b, UniProt Q9WMX2, L2003V)
T4 sequence (Q9WMX2 1998-2174 L2003V): T2 sequence (Q9WMX2 1998-2174) with L6V

B1: HCV genotype 1b (con1) NS5A domain 1, residues 33–202 (domain or fragment, Hepatitis C virus genotype 1b (con1), UniProt Q9WMX2 2005-2174, looked up)
chain: T1 sequence (Q9WMX2 2005-2174)

Legend:
[1] = biological target: T1, NS5A^33–202 domain 1, HCV genotype 1b (con1); assay: MST binding assay, NS5A domain 1 residues 33–202
Outline: (§1)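 Recombinant HCV 1b (con1) NS5A was expressed with a 6-His/TEV tag, Ni- and size-exclusion purified, and the tag cleaved. Ligand: 16-step 2–4-fold dilutions. Capillaries were heated at 40% laser for 30 s, then cooled 5 s. Fnorm normalised to baseline and maximum; KD by mass-action fit; ≥3 replicates.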

[2] = biological target: T2, NS5A^26–202 domain 1, HCV genotype 1b (con1); assay: MST binding assay, NS5A domain 1 residues 26–202
Outline: as §1

[3] = biological target: T3, Y93H NS5A^33–202, HCV genotype 1b (con1); assay: MST binding assay, Y93H resistance mutant
[4] = system: Y93H NS5A^33–202, HCV genotype 1b (con1); assay: MST binding assay, Y93H resistance mutant; set-up: species or system Hepatitis C virus; conditions: MST in vitro assay, Y93H NS5A^33–202 vs NS5A^33–202
[5] = biological target: T4, L31V NS5A^26–202, HCV genotype 1b (con1); assay: MST binding assay, L31V resistance mutant
Solubility = assay type: physicochemical; conditions: pH 7, aqueous buffer
[6] = biological target: T1, NS5A^33–202 domain 1, HCV genotype 1b (con1); assay: SEC-MALLS analysis of NS5A oligomerisation state; conditions: NS5A^33–202 alone 39 ± 5 kDa (dimer), dimerisation state not affected
Outline: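 Multi-angle laser light scattering was run in batch mode (0.1 ml/min) and after size-exclusion (0.35 ml/min). Protein was run at 0.3–4 mg/ml with refractive-index detection and dn/dc 0.185; BSA served as control. Weight-average molar mass was taken from all points.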

[7] = system: HCV replicon (NS5A genotypes and subtypes); conditions: cited from earlier work
HCV genotype 1a = conditions: cited from earlier work
HCV genotype 2a (J6) = conditions: cited from earlier work
HCV genotype 3a (S52) = conditions: cited from earlier work
HCV genotype 1b (con1) = conditions: cited from earlier work
SEC-MALS = biological target: the molecule itself; assay: SEC-MALS

| Molecule | Kd [1] [nM] | Compound binding after incubation of NS5A with excess 5rU ([1]; MST, NS5A^33–202 incubated with 100-fold excess 5rU prior to adding compound) | Kd [2] [nM] | Kd [3] [nM] | decrease in KD (binding), Y93H versus wild type [4] [fold] | KD / binding (in words) [5] | solubility (Solubility) [µg/mL] | average molecular weight of NS5A^33–202 after addition of substance [6] [kDa] | resistance conferred by L31V/M/F mutations ([7]; NS5A L31V/M/F) | resistance conferred by Y93H/N/C mutations ([7]; NS5A Y93H/N/C) | EC50 ([7]; replicon, most genotypes and subtypes) [nM] | decrease in EC50 by Y93H/C resistance mutation (HCV genotype 1a; genotype 1a (H77), Y93H/C) [fold] | EC50 (HCV genotype 1a; replicon, genotype 1a (J1)) [nM] | decrease in EC50 by Y93H/C resistance mutation (HCV genotype 2a (J6); Y93H/C) [fold] | EC50 (HCV genotype 2a (J6); replicon) [nM] | decrease in EC50 by Y93H/C resistance mutation (HCV genotype 3a (S52); Y93H/C) | EC50 (HCV genotype 3a (S52); replicon) [nM] | resistance conferred by L31V mutation (HCV genotype 1b (con1); replicon assays, L31V) [fold] | decrease in EC50 by Y93H/C resistance mutation (HCV genotype 1b (con1); replicon, Y93H/C) | stoichiometry N (SEC-MALS) |
| --- | --- | --- | --- | --- | --- | --- | --- | --- | --- | --- | --- | --- | --- | --- | --- | --- | --- | --- | --- | --- |
| COC(=O)N[C@H](C(=O)N1CCC[C@H]1c1nc(-c2ccc(-c3ccc(-c4c[nH]c([C@@H]5CCCN5C(=O)[C@@H](NC(=O)OC)C(C)C)n4)cc3)cc2)c[nH]1)C(C)C [BMS-790052, daclatasvir] | 8 ± 3 | eliminated binding | 210 ± 46 | > 500 | > 50 | did not show any detectable binding; also recorded: no detectable binding | < 1.6 | 41 ± 7 | 23- to 3,350 fold | 19- to 47,000 fold | 0.002 to 0.15 | 220 | 1.1 | 143 | 14 | 2,111 fold | 0.9 | 23 | ~ 5 fold |  |
| B1 |  |  |  |  |  |  |  |  |  |  |  |  |  |  |  |  |  |  |  | 2 |
